This note sets out measurements from paper PMC3024510 (Cancer Immunology, Immunotherapy : CII, 2010).

One assay concerns HLA-A2. Nature of the assay: HLA stabilization assay for peptide binding to HLA class I molecules. The settings on record: mean value from two experiments; normalized to HIV (40 μM peptide). The arrangement: species or system human.
In the next assay the test system is T2 cells. Type of assay: cell-based, human. The settings on record: 4 h 51Cr release; singlets. In a few lines:
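Effector: a clone from RCC-patient PBLs given repeated peptide-loaded autologous DC and PBL stimulations, limiting-dilution cloned, and kept on 120 U/ml IL-2. […] Supernatant 51Cr was gamma-counted.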

For another assay, the system named is cancer cells. Nature of the assay: cold target inhibition assay. Particulars: unlabeled peptide-loaded T2 cells, inhibitor:target ratio 20:1; singlets. In kind it is cell-based. In a few lines: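 51Cr-labeled (1 h) cancer cell line targets, including an HLA-A2− breast cancer line, were co-cultured 4 h with the peptide-specific CTL clone. The clone came from RCC-patient PBLs and was maintained on 120 U/ml IL-2. Unlabeled peptide-loaded T2 cells were added at 20-fold excess over targets. Supernatant 51Cr was gamma-counted.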

Assay [1] has as its system PBLs from cancer patients. Nature of the assay: IFN-γ ELISPOT assay, cancer patients. Type of assay: cell-based, human. The settings on record: all cancer patients tested (BC, MM, RCC). In a few lines:
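Cells were monocyte-depleted, cryopreserved leukapheresis PBLs from end-stage breast cancer, MM and RCC patients. They were stimulated once with 20 µM peptide, given 40 U/ml IL-2 next day, and tested after 7–8 days. The overnight IFN-γ ELISPOT used 3 × 10^5 cells/well in duplicate ± 5 µM peptide, with 10^4 T2 cells per well. Responders: background-subtracted mean spots ±½ SD >25 per 10^5 cells.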

On to ILIDWLVQV [CB204], for which, in the assay on HLA-A2, the “HLA-A2 stabilization relative to HIV” value is given as “stabilizes HLA-A2 to a higher degree than HIV”. Further, the “lysis of peptide-loaded T2 cells by CB204-specific CTL clone” value with T2 cells is “able to lyse T2 cells loaded with CB204”. Besides, the “inhibition of cancer cell lysis by cold T2 target cells presenting the peptide” value in the assay on cancer cells was “inhibited lysis of cancer cells”. Moreover, the “cancer patients with spontaneous T-cell responses” value in assay [1] is 73%.
Take “ILKEPVHGV [HIV-1 pol476–484, reference compound]”: in the assay on T2 cells, the “lysis of peptide-loaded T2 cells by CB204-specific CTL clone” value is given as “not T2 cells loaded with an irrelevant HIV peptide”.
